Data reported in ChEMBL document CHEMBL4706531, “Discovery of Novel c-Mesenchymal-Epithelia transition factor and histone deacetylase dual inhibitors” (Eur J Med Chem, 2020).

What was measured:
HCT-116 [1] = experiment: Induction of apoptosis in human HCT-116 cells assessed as necrotic cells at 1 uM measured after 48 hrs by Annexin V/PI staining based Flowcytometry method (reference value: 1.19%); format: functional
Method in brief: (§1)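 HCT-116 cells seeded at 10^5 cells/mL in 6-well plates. After 12 h, dosed at 0.2, 1.0 or 5.0 μM for 48 h, then washed three times in PBS. Stained with Annexin V-FITC/PI per kit and read by flow cytometry. Early apoptotic = Annexin V+/PI−, late = double positive. Mean ± S.D., n = 3.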

HCT-116 [2] = experiment: cells; format: functional, cell-based; conditions: Homo sapiens, HCT-116, 72 h
HCT-116 [3] = experiment: Induction of apoptosis in human HCT-116 cells assessed as necrotic cells at 0.2 uM measured after 48 hrs by Annexin V/PI staining based Flowcytometry method (reference value: 1.19%); format: functional; method in brief: as §1
HCT-116 [4] = experiment: Cell cycle arrest in human HCT-116 cells assessed as accumulation of cells in S phase at 1 uM measured after 48 hrs by PI staining based flowcytometry method (reference value: 30.63%); format: functional
HCT-116 [5] = experiment: Induction of apoptosis in human HCT-116 cells assessed as early apoptotic cells at 5 uM measured after 48 hrs by Annexin V/PI staining based Flowcytometry method (reference value: 2.04%); format: functional; method in brief: as §1
MCF7 = experiment: cells; format: functional, cell-based; conditions: Homo sapiens, MCF7, 72 h
Histone deacetylase 1 = Histone deacetylase 1 (Homo sapiens, UniProt Q13547); experiment: Inhibition of human C-terminal Flag tagged HDAC1 (1 to 482 residues) expressed in SF9 cells using Ac-peptide substrate preincubated for 15 mins followed by substrate addition and measured after 60 mins by microplate reader method
HCT-116 [6] = experiment: Cell cycle arrest in human HCT-116 cells assessed as accumulation of cells in G1 phase at 0.2 uM measured after 48 hrs by PI staining based flowcytometry method (reference value: 57.63%); format: functional
HCT-116 [7] = experiment: Induction of apoptosis in human HCT-116 cells assessed as viable cells at 0.2 uM measured after 48 hrs by Annexin V/PI staining based Flowcytometry method (reference value: 95.33%); format: functional; conditions: read-out: Activity; method in brief: as §1
HCT-116 [8] = experiment: Induction of apoptosis in human HCT-116 cells assessed as late apoptotic cells at 5 uM measured after 48 hrs by Annexin V/PI staining based Flowcytometry method (reference value: 1.44%); format: functional; method in brief: as §1
HCT-116 [9] = experiment: Induction of apoptosis in human HCT-116 cells assessed as late apoptotic cells at 1 uM measured after 48 hrs by Annexin V/PI staining based Flowcytometry method (reference value: 1.44%); format: functional; method in brief: as §1
A549 = experiment: cells; format: functional, cell-based; conditions: Homo sapiens, A549, 72 h
HCT-116 [10] = experiment: Cell cycle arrest in human HCT-116 cells assessed as accumulation of cells in S phase at 5 uM measured after 48 hrs by PI staining based flowcytometry method (reference value: 30.63%); format: functional
HCT-116 [11] = experiment: Induction of apoptosis in human HCT-116 cells assessed as early apoptotic cells at 0.2 uM measured after 48 hrs by Annexin V/PI staining based Flowcytometry method (reference value: 2.04%); format: functional; method in brief: as §1
HCT-116 [12] = experiment: Induction of apoptosis in human HCT-116 cells assessed as early apoptotic cells at 1 uM measured after 48 hrs by Annexin V/PI staining based Flowcytometry method (reference value: 2.04%); format: functional; method in brief: as §1
HCT-116 [13] = experiment: Induction of apoptosis in human HCT-116 cells assessed as viable cells at 1 uM measured after 48 hrs by Annexin V/PI staining based Flowcytometry method (reference value: 95.33%); format: functional; conditions: read-out: Activity; method in brief: as §1
HCT-116 [14] = experiment: Cell cycle arrest in human HCT-116 cells assessed as accumulation of cells in G1 phase at 5 uM measured after 48 hrs by PI staining based flowcytometry method (reference value: 57.63%); format: functional
HCT-116 [15] = experiment: Cell cycle arrest in human HCT-116 cells assessed as accumulation of cells in G2/M phase at 5 uM measured after 48 hrs by PI staining based flowcytometry method (reference value: 11.74%); format: functional
HCT-116 [16] = experiment: Induction of apoptosis in human HCT-116 cells assessed as necrotic cells at 5 uM measured after 48 hrs by Annexin V/PI staining based Flowcytometry method (reference value: 1.19%); format: functional; method in brief: as §1
HCT-116 [17] = experiment: Cell cycle arrest in human HCT-116 cells assessed as accumulation of cells in G2/M phase at 0.2 uM measured after 48 hrs by PI staining based flowcytometry method (reference value: 11.74%); format: functional
[18] = target: Hepatocyte growth factor receptor (Homo sapiens, UniProt P08581); experiment: Inhibition of c-MET(unknown origin) using FAM labelled peptide substrate preincubated for 10 mins followed by substrate addition and measured by microplate reader method
HCT-116 [19] = experiment: Induction of apoptosis in human HCT-116 cells assessed as viable cells at 5 uM measured after 48 hrs by Annexin V/PI staining based Flowcytometry method (reference value: 95.33%); format: functional; conditions: read-out: Activity; method in brief: as §1
HCT-116 [20] = experiment: Cell cycle arrest in human HCT-116 cells assessed as accumulation of cells in G2/M phase at 1 uM measured after 48 hrs by PI staining based flowcytometry method (reference value: 11.74%); format: functional
HCT-116 [21] = experiment: Cell cycle arrest in human HCT-116 cells assessed as accumulation of cells in G1 phase at 1 uM measured after 48 hrs by PI staining based flowcytometry method (reference value: 57.63%); format: functional
HCT-116 [22] = experiment: Cell cycle arrest in human HCT-116 cells assessed as accumulation of cells in S phase at 0.2 uM measured after 48 hrs by PI staining based flowcytometry method (reference value: 30.63%); format: functional
HCT-116 [23] = experiment: Induction of apoptosis in human HCT-116 cells assessed as late apoptotic cells at 0.2 uM measured after 48 hrs by Annexin V/PI staining based Flowcytometry method (reference value: 1.44%); format: functional; method in brief: as §1

Chain of Hepatocyte growth factor receptor (P08581 whole entry): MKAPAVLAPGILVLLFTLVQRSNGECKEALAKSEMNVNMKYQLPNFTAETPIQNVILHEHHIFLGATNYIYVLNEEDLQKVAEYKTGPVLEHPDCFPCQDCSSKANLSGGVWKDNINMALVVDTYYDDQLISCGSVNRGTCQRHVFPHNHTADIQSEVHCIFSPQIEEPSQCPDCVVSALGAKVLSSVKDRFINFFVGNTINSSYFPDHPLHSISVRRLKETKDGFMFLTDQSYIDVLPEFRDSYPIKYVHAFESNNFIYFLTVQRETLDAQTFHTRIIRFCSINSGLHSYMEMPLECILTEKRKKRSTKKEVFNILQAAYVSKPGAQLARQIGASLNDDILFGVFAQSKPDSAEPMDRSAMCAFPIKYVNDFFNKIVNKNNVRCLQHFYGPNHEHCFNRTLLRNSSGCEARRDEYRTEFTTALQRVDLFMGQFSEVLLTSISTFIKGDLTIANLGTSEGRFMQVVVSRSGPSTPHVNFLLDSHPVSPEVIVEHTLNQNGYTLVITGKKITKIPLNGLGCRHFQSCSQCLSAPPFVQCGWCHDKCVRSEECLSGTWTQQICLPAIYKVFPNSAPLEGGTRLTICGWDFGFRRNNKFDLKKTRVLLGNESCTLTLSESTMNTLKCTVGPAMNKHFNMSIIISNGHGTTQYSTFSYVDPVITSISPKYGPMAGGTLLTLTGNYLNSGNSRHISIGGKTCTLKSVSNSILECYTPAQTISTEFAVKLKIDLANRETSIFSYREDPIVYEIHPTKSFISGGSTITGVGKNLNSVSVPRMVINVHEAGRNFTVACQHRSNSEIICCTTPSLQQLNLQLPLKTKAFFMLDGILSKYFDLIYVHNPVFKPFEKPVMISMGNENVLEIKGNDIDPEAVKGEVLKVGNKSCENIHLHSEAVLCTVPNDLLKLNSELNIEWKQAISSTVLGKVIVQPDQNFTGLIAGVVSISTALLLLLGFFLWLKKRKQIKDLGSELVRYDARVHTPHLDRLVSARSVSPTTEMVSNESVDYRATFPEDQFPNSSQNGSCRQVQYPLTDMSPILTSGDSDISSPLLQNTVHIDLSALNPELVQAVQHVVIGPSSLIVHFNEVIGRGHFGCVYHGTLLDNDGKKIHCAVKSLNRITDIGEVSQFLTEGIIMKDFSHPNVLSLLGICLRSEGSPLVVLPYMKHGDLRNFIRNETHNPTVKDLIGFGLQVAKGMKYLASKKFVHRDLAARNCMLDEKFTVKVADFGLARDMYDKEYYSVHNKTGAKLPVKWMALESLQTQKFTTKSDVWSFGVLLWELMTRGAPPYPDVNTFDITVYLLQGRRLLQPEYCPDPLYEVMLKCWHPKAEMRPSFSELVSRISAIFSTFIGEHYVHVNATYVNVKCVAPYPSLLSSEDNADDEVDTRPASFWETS
Chain of Histone deacetylase 1 (Q13547 whole entry, the tested form may be a part): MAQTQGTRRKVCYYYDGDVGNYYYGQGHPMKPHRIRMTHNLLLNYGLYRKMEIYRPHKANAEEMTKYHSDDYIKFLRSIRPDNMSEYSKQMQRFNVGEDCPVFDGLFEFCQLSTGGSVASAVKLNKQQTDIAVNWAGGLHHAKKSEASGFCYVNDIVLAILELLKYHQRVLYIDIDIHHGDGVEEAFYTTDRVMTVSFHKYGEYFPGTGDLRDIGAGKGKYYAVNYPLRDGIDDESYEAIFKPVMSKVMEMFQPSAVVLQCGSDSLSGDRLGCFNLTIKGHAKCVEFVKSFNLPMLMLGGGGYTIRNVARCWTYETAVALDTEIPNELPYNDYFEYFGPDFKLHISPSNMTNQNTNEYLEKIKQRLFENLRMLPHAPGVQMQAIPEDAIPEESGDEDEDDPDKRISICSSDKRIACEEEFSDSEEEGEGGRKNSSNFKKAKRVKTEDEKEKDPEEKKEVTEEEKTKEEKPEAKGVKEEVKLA

For `COc1cc2c(Oc3ccc(NC(=O)c4nn(-c5ccccc5)ccc4=O)cc3)ccnc2cc1OCCCCCCC(=O)NO`, the Activity (HCT-116 [1]) was 4.12%, the IC50 (HCT-116 [2]) was 220 nM and the Activity (HCT-116 [3]) was 0.9%. It also gave an Activity (HCT-116 [4]) of 15.1%, an Activity (HCT-116 [5]) of 19.23% and an IC50 (MCF7) of 1590 nM. It also gave an IC50 (Histone deacetylase 1) of 18.5 nM, an Activity (HCT-116 [6]) of 55.37% and a viability at 0.2 µM (HCT-116 [7]) of 94.9%. For the same compound, the Activity (HCT-116 [8]) was 2.25%, the Activity (HCT-116 [9]) was 3.09% and the IC50 (A549) was 220 nM. It also gave an Activity (HCT-116 [10]) of 13.28%, an Activity (HCT-116 [11]) of 2.35% and an Activity (HCT-116 [12]) of 8.44%. For the same compound, the viability at 1 µM (HCT-116 [13]) was 84.3%, the Activity (HCT-116 [14]) was 5.5% and the Activity (HCT-116 [15]) was 81.22%. It also gave an Activity (HCT-116 [16]) of 2.96%, an Activity (HCT-116 [17]) of 14.59% and an IC50 [18] of 5.4 nM. It also gave a viability at 5 µM (HCT-116 [19]) of 75.6%, an Activity (HCT-116 [20]) of 80.03% and an Activity (HCT-116 [21]) of 4.87%. It also gave an Activity (HCT-116 [22]) of 30.04% and an Activity (HCT-116 [23]) of 1.84%.
